The results in this text go back to ChEMBL document CHEMBL1208709, “Synthesis and pharmacological evaluation of 1,1,3-substituted urea derivatives as potent TNF-alpha production inhibitors” (2010).

Experiment [1] concerns Rattus norvegicus. Nature of the experiment: Antiinflammatory activity in Lewis rat assessed as inhibition of LPS-induced TNFalpha production at 2 mg/kg, po administered 30 mins prior to LPS challenge measured after 1.5 hrs. It counts as functional.
The subject of experiment [2] is Rattus norvegicus. Nature of the experiment: Antiinflammatory activity in po dosed Lewis rat assessed as inhibition of LPS-induced TNFalpha production administered 30 mins prior to LPS challenge measured after 1.5 hrs. It counts as functional. The gist of the method: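 Overnight-fasted male Lewis rats (seven weeks old) were dosed orally at 0.1, 0.3, 1 and 3 mg/kg, 30 min before IV LPS (E. coli 055:B5 in saline). Serum TNF-α was measured by ELISA 1.5 h post-LPS, five rats per group, mean ± SEM. Dunnett's t-test versus vehicle; ED₅₀ taken from the dose-response.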

Activity calls are given as the source filed them. The calls are words filed in the database; no cut-off is given here.

On to `O=C(NCCCc1ccncc1)N(CCCC1CCCCC1)CC1CCCCC1`, for which the inhibition in vivo (as a rule, how much of the control response was suppressed) at 2 mg/kg with Rattus norvegicus [1] was determined as 71%.
For `O=C(NCCCc1ccncc1)N(CCCN1CCOCC1)CCC1CCCCC1`, the inhibition in vivo at 2 mg/kg in the experiment with Rattus norvegicus [1] amounted to 43%.
Regarding `O=C(NCCCc1ccncc1)N(CCC1CC2CCC1C2)CCN1CCOCC1` (stereo unspecified), the inhibition in vivo at 2 mg/kg in the experiment on Rattus norvegicus [1] amounted to 55%.
For `CCCCN(CCCN1CCOCC1)C(=O)NCCCc1ccncc1`, the inhibition in vivo at 2 mg/kg in the experiment on Rattus norvegicus [1] came to 32%.
With `O=C(NCCCc1ccncc1)N(CCC1CCCCC1)CCN1C2CCC1CC2`, the inhibition in vivo at 2 mg/kg with Rattus norvegicus [1] was 48%.
With `O=C(NCCCc1ccncc1)N(CCCN1CCOCC1)CCC12CC3CC(CC(C3)C1)C2`, the inhibition in vivo at 2 mg/kg in the experiment with Rattus norvegicus [1] came out at 45%.
The same measure, in the same setting: then `O=C(NCCCc1ccncc1)N(CCCN1CCOCC1)CCC1CC2CCC1C2` (stereo unspecified), with 44%; and `O=C(NCCCc1ccncc1)N(CCC1CCCCC1)CCN1CCOCC1`, with 50%; and `COCCOCCN(CCC1CCCCC1)C(=O)NCCCc1ccncc1`, with 14%.
As for `CCCCN(CCN1CCOCC1)C(=O)NCCCc1ccncc1`, in the experiment on Rattus norvegicus [1], the inhibition in vivo at 2 mg/kg turned out to be 21%.
Regarding `O=C(NCCCc1ccncc1)N(CCC1CCCCC1)CCC1CCCCC1`, the inhibition in vivo at 2 mg/kg with Rattus norvegicus [1] was determined as 91%.
Take `O=C(NCCCc1ccncc1)N(CCCC1CCCCC1)CCC1CCCCC1`: the ED50 (in general, the dose that gives a 50% effect, or the effect in half of the subjects) in the experiment on Rattus norvegicus [2] stood at 0.34 mg/kg. In addition, the inhibition in vivo at 2 mg/kg in the experiment with Rattus norvegicus [1] was found to be 92%.
On to `O=C(NCCCc1ccncc1)N(CCN1CCOCC1)CCN1C2CCC1CC2`, for which, in the experiment on Rattus norvegicus [1], the inhibition in vivo at 2 mg/kg came to 8%.
In the case of `O=C(NCCCc1ccncc1)N(CCN1CCOCC1)CCC12CC3CC(CC(C3)C1)C2`, the inhibition in vivo at 2 mg/kg with Rattus norvegicus [1] is 45%.
`CCOCCN(CCC1CCCCC1)C(=O)NCCCc1ccncc1`: the inhibition in vivo at 2 mg/kg in the experiment on Rattus norvegicus [1] is 4%.
For `CCCCN(CCOCC)C(=O)NCCCc1ccncc1`, the inhibition result with Rattus norvegicus [1] is “inactive”.
As to `CCCCCN(CCC12CC3CC(CC(C3)C1)C2)C(=O)NCCCc1ccncc1`, in the experiment with Rattus norvegicus [2], the ED50 amounted to 1.7 mg/kg. Further, the inhibition in vivo at 2 mg/kg in the experiment on Rattus norvegicus [1] worked out at 72%.
For the molecule `CCCCN(CCCOC)C(=O)NCCCc1ccncc1`, the inhibition in vivo at 2 mg/kg in the experiment with Rattus norvegicus [1] was found to be 21%.
As for `CCOCCN(CCC1CC2CCC1C2)C(=O)NCCCc1ccncc1` (stereo unspecified), the inhibition result with Rattus norvegicus [1] is “inactive”.
For the molecule `O=C(NCCCc1ccncc1)N(CCC1CCCCC1)CCC1CCOCC1`, the inhibition in vivo at 2 mg/kg with Rattus norvegicus [1] was determined as 38%.
Consider `COCCCN(CCC1CC2CCC1C2)C(=O)NCCCc1ccncc1` (stereo unspecified), for which the inhibition in vivo at 2 mg/kg with Rattus norvegicus [1] was found to be 10%.
Turning to `O=C(NCCCc1ccncc1)N(CCCC1CCCCC1)CCC1CCCC1`, the inhibition in vivo at 2 mg/kg with Rattus norvegicus [1] worked out at 87%.
With `COCCCN(CCC1CCCCC1)C(=O)NCCCc1ccncc1`, the inhibition entry with Rattus norvegicus [1] is “inactive”.
On the same count and under the same terms, then `O=C(NCCCc1ccncc1)N(CCC1CCOCC1)CCN1CCOCC1`, with “inactive”.
